Conditions in all cases: stereoisomer not certain
One test addresses T1, UniProt Q8VF43.
T1 sequence (whole entry): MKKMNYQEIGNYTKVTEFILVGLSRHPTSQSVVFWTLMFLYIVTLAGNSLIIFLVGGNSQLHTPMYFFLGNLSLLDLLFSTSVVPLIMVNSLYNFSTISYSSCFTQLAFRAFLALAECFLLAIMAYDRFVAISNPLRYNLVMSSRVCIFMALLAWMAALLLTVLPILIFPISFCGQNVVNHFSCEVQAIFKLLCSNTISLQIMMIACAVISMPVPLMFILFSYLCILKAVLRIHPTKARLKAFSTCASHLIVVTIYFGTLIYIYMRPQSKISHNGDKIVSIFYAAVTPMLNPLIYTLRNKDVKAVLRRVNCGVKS
In short, it runs like this: (§1)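 Assay methods differ from source to source, frequently being transient luciferase assays in mammalian cell lines. For each receptor–molecule pair, the label responsive (active) applies when the original authors judged the measured signal statistically different from baseline, and non-responsive (inactive) applies otherwise.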

In the next test the target is T2, UniProt Q8VF52.
T2 sequence (whole entry): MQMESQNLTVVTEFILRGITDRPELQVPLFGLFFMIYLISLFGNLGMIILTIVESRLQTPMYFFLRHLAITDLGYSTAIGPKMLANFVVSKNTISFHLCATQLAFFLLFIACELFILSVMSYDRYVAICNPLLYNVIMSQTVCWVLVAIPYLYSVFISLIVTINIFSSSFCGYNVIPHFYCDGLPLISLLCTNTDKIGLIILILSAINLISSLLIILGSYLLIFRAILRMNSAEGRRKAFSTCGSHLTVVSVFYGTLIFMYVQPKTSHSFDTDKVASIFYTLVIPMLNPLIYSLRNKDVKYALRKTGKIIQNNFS
An outline of the steps:
as §1

The next test deals with T3, UniProt Q8VFM8.
T3 sequence (whole entry): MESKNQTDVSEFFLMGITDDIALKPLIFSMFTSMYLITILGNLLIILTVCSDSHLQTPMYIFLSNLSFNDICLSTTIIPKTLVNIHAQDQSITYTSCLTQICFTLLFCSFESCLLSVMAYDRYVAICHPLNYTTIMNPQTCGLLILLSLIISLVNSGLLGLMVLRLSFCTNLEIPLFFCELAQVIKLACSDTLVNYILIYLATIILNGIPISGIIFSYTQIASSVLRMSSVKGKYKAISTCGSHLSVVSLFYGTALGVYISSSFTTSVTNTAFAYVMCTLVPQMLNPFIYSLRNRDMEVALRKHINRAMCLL
In short, it runs like this:
as §1

Each structure is given as a SMILES string.

For the compound `COc1ccccc1`, the “odorant receptor agonist call” value with UniProt Q8VF43, with UniProt Q8VF52 and with UniProt Q8VFM8 was “inactive” throughout.
Turning to `CC(CC=O)CCCC(C)(C)O` (centres undefined), the “odorant receptor agonist call” value in the test with UniProt Q8VF43, with UniProt Q8VF52 and with UniProt Q8VFM8 was “inactive” in each case.
Take `Cc1c(C)c(C)c(C=O)c(C)c1C`: the “odorant receptor agonist call” value with UniProt Q8VF43 and with UniProt Q8VFM8 was “inactive” throughout. Also, the “odorant receptor agonist call” value with UniProt Q8VF52 is “active”.
As to `CC(=O)OCCc1ccccc1`, the “odorant receptor agonist call” value in the test with UniProt Q8VF43, with UniProt Q8VF52 and in the test with UniProt Q8VFM8 was “inactive” throughout.
With `CC(=O)OC1(C)CCC23CC1C(C)(C)C2CCC3C` (centres undefined), the “odorant receptor agonist call” value with UniProt Q8VF43 and in the test with UniProt Q8VF52 was “active” throughout. Besides, the “odorant receptor agonist call” value with UniProt Q8VFM8 is “inactive”.
As for `CCCCCCCOC(=O)C(C)C`, the “odorant receptor agonist call” value in the test with UniProt Q8VF43, with UniProt Q8VF52 and in the test with UniProt Q8VFM8 was “inactive” in each case.
Turning to `CCCCCCC(C=O)=Cc1ccccc1`, the “odorant receptor agonist call” value in the test with UniProt Q8VF43, with UniProt Q8VF52 and in the test with UniProt Q8VFM8 was “inactive” each time.
As to `CC=Cc1ccc(OC)cc1`, the “odorant receptor agonist call” value in the test with UniProt Q8VF43, with UniProt Q8VF52 and with UniProt Q8VFM8 was “inactive” in each case.
As to `O=C(O)C1CCC1`, the “odorant receptor agonist call” value with UniProt Q8VF43, with UniProt Q8VF52 and with UniProt Q8VFM8 was “inactive” throughout.
As to `CCOC(=O)CC(C)C`, the “odorant receptor agonist call” value in the test with UniProt Q8VF43, with UniProt Q8VF52 and with UniProt Q8VFM8 was “inactive” in each case.
In the case of `O=C(O)CCCCCCCCC(=O)O`, the “odorant receptor agonist call” value with UniProt Q8VF43, in the test with UniProt Q8VF52 and with UniProt Q8VFM8 was “inactive” each time.
Take `CC1(C)CC(=O)CC(=O)C1`: the “odorant receptor agonist call” value with UniProt Q8VF43, with UniProt Q8VF52 and with UniProt Q8VFM8 was “inactive” each time.
Regarding `CCSSCC`, the “odorant receptor agonist call” value in the test with UniProt Q8VF43, with UniProt Q8VF52 and in the test with UniProt Q8VFM8 was “inactive” throughout.
For the compound `COC(OC)c1ccccc1`, the “odorant receptor agonist call” value with UniProt Q8VF43, with UniProt Q8VF52 and with UniProt Q8VFM8 was “inactive” in each case.
For the compound `CCCCCOC(=O)CCC`, the “odorant receptor agonist call” value with UniProt Q8VF43, in the test with UniProt Q8VF52 and with UniProt Q8VFM8 was “inactive” throughout.
Regarding `CCCCCC(=Cc1ccccc1)C(OC)OC`, the “odorant receptor agonist call” value with UniProt Q8VF43, with UniProt Q8VF52 and with UniProt Q8VFM8 was “inactive” in each case.
Regarding `CCC(C)O` (centres undefined), the “odorant receptor agonist call” value in the test with UniProt Q8VF43, with UniProt Q8VF52 and in the test with UniProt Q8VFM8 was “inactive” throughout.
For the compound `CCC=CCCC=CC=O`, the “odorant receptor agonist call” value with UniProt Q8VF43, in the test with UniProt Q8VF52 and in the test with UniProt Q8VFM8 was “inactive” in each case.
In the case of `CCCCCCCCCC=CC=O`, the “odorant receptor agonist call” value in the test with UniProt Q8VF43, in the test with UniProt Q8VF52 and with UniProt Q8VFM8 was “inactive” in each case.
As to `CSSSC`, the “odorant receptor agonist call” value with UniProt Q8VF43, with UniProt Q8VF52 and with UniProt Q8VFM8 was “inactive” each time.
As for `Cc1ccc2c(c1)OCC(=O)CO2`, the “odorant receptor agonist call” value with UniProt Q8VF43, with UniProt Q8VF52 and in the test with UniProt Q8VFM8 was “inactive” in each case.
Consider `Cc1ccc(C(C)C)cc1`, for which the “odorant receptor agonist call” value in the test with UniProt Q8VF43, in the test with UniProt Q8VF52 and in the test with UniProt Q8VFM8 was “inactive” throughout.
On to `CCOC(=O)C(C)CC` (centres undefined), for which the “odorant receptor agonist call” value with UniProt Q8VF43, in the test with UniProt Q8VF52 and in the test with UniProt Q8VFM8 was “inactive” throughout.
In the case of `CNc1ccccc1C(=O)OC`, the “odorant receptor agonist call” value in the test with UniProt Q8VF43, with UniProt Q8VF52 and with UniProt Q8VFM8 was “inactive” throughout.
In the case of `CC(=O)C=CC1=C(C)CCCC1(C)C`, the “odorant receptor agonist call” value with UniProt Q8VF43 and in the test with UniProt Q8VFM8 was “inactive” in each case. Moreover, the “odorant receptor agonist call” value with UniProt Q8VF52 is “active”.
With `Cc1ccc(C(C)C)c(O)c1`, the “odorant receptor agonist call” value with UniProt Q8VF43, with UniProt Q8VF52 and in the test with UniProt Q8VFM8 was “inactive” in each case.
Turning to `CC(C)=CCCC(C)=CCOC(=O)C(C)C`, the “odorant receptor agonist call” value with UniProt Q8VF43, with UniProt Q8VF52 and with UniProt Q8VFM8 was “inactive” throughout.
For `C=CC(=O)CCCCC`, the “odorant receptor agonist call” value in the test with UniProt Q8VF43, with UniProt Q8VF52 and with UniProt Q8VFM8 was “inactive” in each case.
As for `c1ccc2ncccc2c1`, the “odorant receptor agonist call” value with UniProt Q8VF43 and in the test with UniProt Q8VFM8 was “inactive” each time. In addition, the “odorant receptor agonist call” value with UniProt Q8VF52 is “active”.
Turning to `C=C(CC)CCCC(C)(C)O`, the “odorant receptor agonist call” value in the test with UniProt Q8VF43, with UniProt Q8VF52 and in the test with UniProt Q8VFM8 was “inactive” in each case.
Consider `OCC=Cc1ccccc1`, for which the “odorant receptor agonist call” value with UniProt Q8VF43, with UniProt Q8VF52 and with UniProt Q8VFM8 was “inactive” each time.
For `CCCCCCCCOC=O`, the “odorant receptor agonist call” value in the test with UniProt Q8VF43, in the test with UniProt Q8VF52 and with UniProt Q8VFM8 was “inactive” throughout.
Regarding `CC1CC=CCCCCCCCCCC(=O)C1` (centres undefined), the “odorant receptor agonist call” value with UniProt Q8VF43, in the test with UniProt Q8VF52 and in the test with UniProt Q8VFM8 was “inactive” throughout.

The values above are taken from the M2OR odorant receptor database.
